In ChEMBL document CHEMBL4689842, “EUbOPEN Chemogenomics Library wave 1” (2021):

Tested on: Fibroblast
Assay: Multiplex assay against human fibroblast
Assay type: toxicity, cell-based
In short: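 Per cents of healthy-nucleus cells form the tubulin, mitochondrial-mass and membrane-permeability phenotype values. Live cells were stained at seeding with Hoechst33342, BioTracker Green Microtubule Cytoskeleton Dye, MitoTracker Red and Annexin V Alexa Fluor 680. After compound addition they were imaged on a CQ1 microscope at 37°C and 5% CO2, and CellPathfinder machine-learning gating split them into Hoechst high-intensity objects or normal cells, normal cells into healthy, pyknosed or fragmented nuclei, and pyknosed cells into mitotic or apoptotic.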

[1] = 12 h, 1 µM, compound concentration 1 uM, replicate 1
[2] = 12 h, 1 µM, compound concentration 1 uM, replicate 2
[3] = 12 h, 10 µM, compound concentration 10 uM, replicate 1
[4] = 12 h, 10 µM, compound concentration 10 uM, replicate 2
[5] = 24 h, 1 µM, compound concentration 1 uM, replicate 1
[6] = 24 h, 1 µM, compound concentration 1 uM, replicate 2
[7] = 24 h, 10 µM, compound concentration 10 uM, replicate 1
[8] = 24 h, 10 µM, compound concentration 10 uM, replicate 2

CC(C)(C)c1cnc(CSc2cnc(NC(=O)C3CCNCC3)s2)o1 [BMS-387032]
Population Apoptotic (%) [1]: 75%
Population Fragmented Nuclei (%) [1]: 25%
Population Healthy Nuclei (%) [1]: 56%
Population Hoechst High Intensity Objects (%) [1]: 12%
Population Membrane Permeable-Phenotype (%) [1]: 10%
Population Mitochondria Different-Phenotype (%) [1]: 10%
Population Mitotic Cells (%) [1]: 24%
Population Normal (%) [1]: 87%
Population Pyknosed Nuclei (%) [1]: 18%
Population Tubulin-Different-Phenotype (%) [1]: 11%
Total Cell Count [1]: 199
Population Apoptotic (%) [2]: 50%
Population Fragmented Nuclei (%) [2]: 58%
Population Healthy Nuclei (%) [2]: 33%
Population Hoechst High Intensity Objects (%) [2]: 37%
Population Membrane Permeable-Phenotype (%) [2]: 5%
Population Mitochondria Different-Phenotype (%) [2]: 5%
Population Mitotic Cells (%) [2]: 50%
Population Normal (%) [2]: 62%
Population Pyknosed Nuclei (%) [2]: 7%
Population Tubulin-Different-Phenotype (%) [2]: 0%
Total Cell Count [2]: 82
Population Apoptotic (%) [3]: 75%
Population Fragmented Nuclei (%) [3]: 28%
Population Healthy Nuclei (%) [3]: 54%
Population Hoechst High Intensity Objects (%) [3]: 8%
Population Membrane Permeable-Phenotype (%) [3]: 1%
Population Mitochondria Different-Phenotype (%) [3]: 21%
Population Mitotic Cells (%) [3]: 24%
Population Normal (%) [3]: 91%
Population Pyknosed Nuclei (%) [3]: 17%
Population Tubulin-Different-Phenotype (%) [3]: 32%
Total Cell Count [3]: 207
Population Apoptotic (%) [4]: 54%
Population Fragmented Nuclei (%) [4]: 58%
Population Healthy Nuclei (%) [4]: 19%
Population Hoechst High Intensity Objects (%) [4]: 26%
Population Membrane Permeable-Phenotype (%) [4]: 0%
Population Mitochondria Different-Phenotype (%) [4]: 50%
Population Mitotic Cells (%) [4]: 45%
Population Normal (%) [4]: 73%
Population Pyknosed Nuclei (%) [4]: 21%
Population Tubulin-Different-Phenotype (%) [4]: 40%
Total Cell Count [4]: 69
Population Apoptotic (%) [5]: 54%
Population Fragmented Nuclei (%) [5]: 30%
Population Healthy Nuclei (%) [5]: 47%
Population Hoechst High Intensity Objects (%) [5]: 12%
Population Membrane Permeable-Phenotype (%) [5]: 6%
Population Mitochondria Different-Phenotype (%) [5]: 4%
Population Mitotic Cells (%) [5]: 45%
Population Normal (%) [5]: 87%
Population Pyknosed Nuclei (%) [5]: 21%
Population Tubulin-Different-Phenotype (%) [5]: 10%
Total Cell Count [5]: 197
Population Apoptotic (%) [6]: 62%
Population Fragmented Nuclei (%) [6]: 51%
Population Healthy Nuclei (%) [6]: 32%
Population Hoechst High Intensity Objects (%) [6]: 35%
Population Membrane Permeable-Phenotype (%) [6]: 5%
Population Mitochondria Different-Phenotype (%) [6]: 5%
Population Mitotic Cells (%) [6]: 37%
Population Normal (%) [6]: 65%
Population Pyknosed Nuclei (%) [6]: 15%
Population Tubulin-Different-Phenotype (%) [6]: 5%
Total Cell Count [6]: 80
Population Apoptotic (%) [7]: 65%
Population Fragmented Nuclei (%) [7]: 34%
Population Healthy Nuclei (%) [7]: 48%
Population Hoechst High Intensity Objects (%) [7]: 8%
Population Membrane Permeable-Phenotype (%) [7]: 4%
Population Mitochondria Different-Phenotype (%) [7]: 29%
Population Mitotic Cells (%) [7]: 34%
Population Normal (%) [7]: 91%
Population Pyknosed Nuclei (%) [7]: 17%
Population Tubulin-Different-Phenotype (%) [7]: 54%
Total Cell Count [7]: 196
Population Apoptotic (%) [8]: 62%
Population Fragmented Nuclei (%) [8]: 44%
Population Healthy Nuclei (%) [8]: 18%
Population Hoechst High Intensity Objects (%) [8]: 31%
Population Membrane Permeable-Phenotype (%) [8]: 0%
Population Mitochondria Different-Phenotype (%) [8]: 62%
Population Mitotic Cells (%) [8]: 37%
Population Normal (%) [8]: 68%
Population Pyknosed Nuclei (%) [8]: 37%
Population Tubulin-Different-Phenotype (%) [8]: 50%
Total Cell Count [8]: 63
